From ChEMBL document CHEMBL2321840, “Synthesis and structure-activity relationships of indazole arylsulfonamides as allosteric CC-chemokine receptor 4 (CCR4) antagonists” (J Med Chem, 2013)
Values after ≈ are worked out from the molar mass of the structure shown.

Columns and labels:
Oryctolagus cuniculus [1] = organism: Oryctolagus cuniculus; experiment: Cardiotoxicity in rabbit ventricular wedge assessed as cardiovascular issues upto 10 uM; format: toxicity, Cardiac ventricle
Oryctolagus cuniculus [2] = organism: Oryctolagus cuniculus; experiment: Cardiotoxicity in rabbit assessed as liability for torsadogenic arrhythmia; format: toxicity
Oryctolagus cuniculus [3] = organism: Oryctolagus cuniculus; experiment: Cardiotoxicity in rabbit assessed as effect on contractility; format: toxicity
Oryctolagus cuniculus [4] = organism: Oryctolagus cuniculus; experiment: Cardiotoxicity in rabbit assessed as effect on cardiac repolarization; format: toxicity, Heart
HepG2 [5] = experiment: Cytotoxicity in human HepG2 cells assessed as effect on mitochondria; format: cell-based
HepG2 [6] = experiment: Cytotoxicity in human HepG2 cells assessed as effect on cell membrane; format: cell-based
[7] = molecular target: T1, Solute carrier organic anion transporter family member 1B1 (Homo sapiens, UniProt Q9Y6L6); experiment: Antagonist activity at OATP1B1 (unknown origin) by [35S]GTPgammaS binding assay; format: functional
T1 sequence (Q9Y6L6 whole entry): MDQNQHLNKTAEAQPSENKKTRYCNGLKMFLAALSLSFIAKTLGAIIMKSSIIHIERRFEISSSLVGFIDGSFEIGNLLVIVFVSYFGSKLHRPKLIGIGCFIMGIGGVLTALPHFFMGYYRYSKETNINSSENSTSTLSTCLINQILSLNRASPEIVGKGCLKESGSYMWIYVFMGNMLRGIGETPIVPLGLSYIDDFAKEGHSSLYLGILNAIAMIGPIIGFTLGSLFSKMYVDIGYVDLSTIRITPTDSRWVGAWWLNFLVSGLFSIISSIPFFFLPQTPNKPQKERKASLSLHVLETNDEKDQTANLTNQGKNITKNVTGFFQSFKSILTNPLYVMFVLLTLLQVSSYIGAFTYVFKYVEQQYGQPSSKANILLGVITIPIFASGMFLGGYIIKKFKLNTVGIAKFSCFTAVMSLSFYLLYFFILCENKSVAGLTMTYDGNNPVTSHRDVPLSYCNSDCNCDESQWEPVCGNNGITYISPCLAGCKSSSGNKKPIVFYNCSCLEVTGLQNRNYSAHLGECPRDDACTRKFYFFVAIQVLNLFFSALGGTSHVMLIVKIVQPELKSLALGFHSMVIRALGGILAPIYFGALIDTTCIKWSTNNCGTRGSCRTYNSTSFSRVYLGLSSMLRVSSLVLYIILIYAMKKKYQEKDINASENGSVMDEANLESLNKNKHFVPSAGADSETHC

[8] = molecular target: Acetylcholine receptor subunit alpha (Homo sapiens) (UniProt P02708); experiment: Antagonist activity at nAChR alpha1 (unknown origin) by [35S]GTPgammaS binding assay; format: functional
[9] = molecular target: C-X-C chemokine receptor type 4 (Homo sapiens, UniProt P61073); experiment: Antagonist activity at CXCR4 receptor (unknown origin) by [35S]GTPgammaS binding assay; format: functional
[10] = molecular target: T2, C-X-C chemokine receptor type 2 (Homo sapiens, UniProt P25025); experiment: Antagonist activity at CXCR2 receptor (unknown origin) by [35S]GTPgammaS binding assay; format: functional
T2 sequence (P25025 whole entry): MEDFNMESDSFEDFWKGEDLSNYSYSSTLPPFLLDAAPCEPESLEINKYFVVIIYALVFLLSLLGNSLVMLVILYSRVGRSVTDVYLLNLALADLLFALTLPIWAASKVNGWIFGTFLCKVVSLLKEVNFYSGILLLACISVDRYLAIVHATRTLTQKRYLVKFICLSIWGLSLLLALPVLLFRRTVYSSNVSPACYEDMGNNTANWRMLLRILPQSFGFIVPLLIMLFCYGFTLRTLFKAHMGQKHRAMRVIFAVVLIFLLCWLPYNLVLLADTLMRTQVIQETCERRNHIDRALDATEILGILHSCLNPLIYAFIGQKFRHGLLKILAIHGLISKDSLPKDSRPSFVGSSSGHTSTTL

[11] = molecular target: C-C chemokine receptor type 8 (Homo sapiens, UniProt P51685); experiment: Antagonist activity at CCR8 receptor (unknown origin) by [35S]GTPgammaS binding assay; format: functional
[12] = Chemical stability of the compound in PBS using MeOH at pH 7.4 by NMR analysis; format: physicochemical; conditions: buffer
[13] = Chemical stability of the compound in PBS using DMSO at pH 7.4 after 100 hrs by NMR analysis; format: physicochemical; conditions: buffer, pH 7.4, 100 h
[14] = Kinetic solubility of the compound in PBS using MeOH at pH 7.4 by NMR analysis; format: physicochemical; conditions: read-out: Kinetic_solubility
[15] = Equilibrium solubility of the compound in Britton-Robinson buffer at pH 10 after 24 hrs by HPLC analysis; format: physicochemical
Procedure, shortened: (§1)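 Solid compound was equilibrated 24 h in Britton–Robinson buffer at the stated pH. Dissolved compound was quantified by HPLC.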

[16] = Equilibrium solubility of the compound in Britton-Robinson buffer at pH 7 after 24 hrs by HPLC analysis; format: physicochemical; procedure, shortened: as §1
[17] = Equilibrium solubility of the compound in Britton-Robinson buffer at pH 8 after 24 hrs by HPLC analysis; format: physicochemical; procedure, shortened: as §1
[18] = Equilibrium solubility of the compound in Britton-Robinson buffer at pH 2 after 24 hrs by HPLC analysis; format: physicochemical; procedure, shortened: as §1
[19] = Equilibrium solubility of the compound in saline after 24 hrs by HPLC analysis; format: physicochemical
Procedure, shortened: (§2)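 Solid compound was equilibrated 24 h in the stated medium: water, SGF pH 1.6, FeSSIF pH 6.5, FaSSIF pH 6.5 or saline. Dissolved compound was quantified by HPLC.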

[20] = Equilibrium solubility of the compound in fed-state simulated intestinal fluid at pH 6.5 after 24 hrs by HPLC analysis; format: physicochemical; procedure, shortened: as §2
[21] = Equilibrium solubility of the compound in water after 24 hrs by HPLC analysis; format: physicochemical; procedure, shortened: as §2
[22] = Dissociation constant, pKa of the compound; format: physicochemical
[23] = Plasma protein binding in human by equilibrium dialysis technique; format: ADME, cell-free; conditions: read-out: PPB (converted)
Procedure, shortened: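 Rapid equilibrium dialysis in CD rat, beagle dog or human plasma, with compound at a nominal 1 μg/mL; n = 3.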

[24] = Lipophilicity, log D of the compound by chromatographic analysis; format: physicochemical
Procedure, shortened: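 Chromatographic log D measured at pH 7.4.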

[25] = molecular target: T3, C-C chemokine receptor type 4 (Homo sapiens, UniProt P51679); experiment: Antagonist activity at human recombinant CCR4 receptor expressed in CHO cell membranes by [35S]GTPgammaS binding assay; format: functional
T3 sequence (P51679 whole entry): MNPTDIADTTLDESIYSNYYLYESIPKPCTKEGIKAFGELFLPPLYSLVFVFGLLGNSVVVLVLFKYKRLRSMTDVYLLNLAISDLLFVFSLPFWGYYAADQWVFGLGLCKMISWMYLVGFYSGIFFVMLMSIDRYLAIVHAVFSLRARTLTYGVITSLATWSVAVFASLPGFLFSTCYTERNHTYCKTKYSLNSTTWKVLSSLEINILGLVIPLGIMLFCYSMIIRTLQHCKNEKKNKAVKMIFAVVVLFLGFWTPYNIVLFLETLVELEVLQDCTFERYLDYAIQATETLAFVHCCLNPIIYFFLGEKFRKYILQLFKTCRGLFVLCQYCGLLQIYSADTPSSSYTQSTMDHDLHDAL

in vivo = conditions: beagle, dog, iv, 0.5 mg/kg
[26] = Stability of the compound in solid state at 40 to 50 degC 75 % relative humidity after 1 month by NMR analysis; conditions: 730.5 h

Acetylcholine receptor subunit alpha (Homo sapiens), sequence (P02708 whole entry): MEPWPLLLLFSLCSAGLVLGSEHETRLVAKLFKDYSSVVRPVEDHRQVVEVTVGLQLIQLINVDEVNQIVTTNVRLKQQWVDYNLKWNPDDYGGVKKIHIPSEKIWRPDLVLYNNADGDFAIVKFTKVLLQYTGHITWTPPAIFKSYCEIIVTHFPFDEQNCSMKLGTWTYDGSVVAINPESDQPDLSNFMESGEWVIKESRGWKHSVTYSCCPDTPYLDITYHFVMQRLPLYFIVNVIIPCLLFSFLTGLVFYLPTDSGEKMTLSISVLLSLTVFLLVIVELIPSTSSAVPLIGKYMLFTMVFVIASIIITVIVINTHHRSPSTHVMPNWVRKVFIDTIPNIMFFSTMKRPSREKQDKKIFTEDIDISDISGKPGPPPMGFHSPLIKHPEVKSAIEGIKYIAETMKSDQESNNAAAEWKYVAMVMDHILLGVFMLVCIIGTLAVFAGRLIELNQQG
C-C chemokine receptor type 8, sequence (P51685 whole entry): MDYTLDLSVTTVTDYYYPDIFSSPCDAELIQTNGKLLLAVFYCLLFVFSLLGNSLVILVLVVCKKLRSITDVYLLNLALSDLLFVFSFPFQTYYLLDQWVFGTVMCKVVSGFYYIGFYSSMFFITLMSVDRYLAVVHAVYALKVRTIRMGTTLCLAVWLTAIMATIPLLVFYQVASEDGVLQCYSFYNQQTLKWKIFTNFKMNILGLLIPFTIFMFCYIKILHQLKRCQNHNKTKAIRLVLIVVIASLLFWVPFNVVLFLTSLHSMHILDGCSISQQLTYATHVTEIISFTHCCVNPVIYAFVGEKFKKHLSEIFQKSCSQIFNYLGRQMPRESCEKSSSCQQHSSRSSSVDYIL
C-X-C chemokine receptor type 4, sequence (P61073 whole entry): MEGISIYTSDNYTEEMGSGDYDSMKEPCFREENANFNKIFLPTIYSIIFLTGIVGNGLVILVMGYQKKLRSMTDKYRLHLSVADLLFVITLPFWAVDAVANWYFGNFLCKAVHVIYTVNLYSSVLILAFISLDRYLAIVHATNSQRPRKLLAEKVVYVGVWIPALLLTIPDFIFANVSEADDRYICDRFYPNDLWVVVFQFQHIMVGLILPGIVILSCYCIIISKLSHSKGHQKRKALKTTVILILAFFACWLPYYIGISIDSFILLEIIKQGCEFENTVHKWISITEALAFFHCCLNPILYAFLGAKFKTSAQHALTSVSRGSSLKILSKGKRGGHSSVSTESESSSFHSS

IC50 [7]: 398 nM
pXC50 [8]: 5.1
IC50 [9]: > 10000 nM
IC50 [10]: > 10000 nM
IC50 [11]: > 10000 nM
Stability [12]: Unstable
Stability [13]: Stable
solubility kinetic [14]: > 270 µg/mL
solubility thermodynamic at 24 h [15]: 1320 µg/mL (≈ 2410 µM)
solubility thermodynamic at 24 h [16]: 10 µg/mL (≈ 18.2 µM)
solubility thermodynamic at 24 h [17]: 56 µg/mL (≈ 102 µM)
solubility thermodynamic at 24 h [18]: 3 µg/mL (≈ 5.46 µM)
solubility thermodynamic at 24 h [19]: 73 µg/mL (≈ 133 µM)
solubility thermodynamic at 24 h [20]: 23 µg/mL (≈ 41.9 µM)
solubility thermodynamic at 24 h [21]: 57 µg/mL (≈ 104 µM)
pKa [22]: 6.54
fraction unbound [23]: 0.01
chromatographic logD [24]: 4.3
IC50 [25]: 39.8 nM
half-life (in vivo): 2.6 h
Stability [26]: Stable
SMILES: COc1cccc2c1c(NS(=O)(=O)c1ccc(Cl)s1)nn2Cc1cccc(CNC(=O)C(C)(C)O)c1
Activity (Oryctolagus cuniculus [1]): Non-toxic
Activity (Oryctolagus cuniculus [2]): Non-toxic
Activity (Oryctolagus cuniculus [3]): Non-toxic
Activity (Oryctolagus cuniculus [4]): Non-toxic
Activity (HepG2 [5]): Non-toxic
Activity (HepG2 [6]): Non-toxic
